Source: ChEMBL document CHEMBL5584325, “Discovery of novel coumarin triazolyl and phenoxyphenyl triazolyl derivatives targeting amyloid beta aggregation-mediated oxidative stress and neuroinflammation for enhanced neuroprotection” (RSC Med Chem, 2024)
The source made the active and inactive calls. No cut-off for these calls is given here.

Experiments:
BV-2 [1] = assay: Cytotoxicity against mouse BV-2 cells assessed as reduction in cell viability at 10 uM measured after 24 hrs by MTT assay; assay type: toxicity, cell-based; conditions: bv-2, 24 h
Procedure, shortened: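 BV-2 microglia grown in DMEM with 10% FBS, HEPES and Glutamax at 37 °C, 5% CO2, seeded overnight at 1 × 10^4 cells/well. Compound alone at 0–200 μM (range extended lower where needed) for 24 h. MTT 2 h at 37 °C, formazan dissolved in DMSO, A570 read. Used to pick non-toxic concentrations.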

[2] = molecular target: T1, Amyloid-beta precursor protein (Homo sapiens, UniProt P05067); assay: Inhibition of amyloid beta (1 to 42) (unknown origin) aggregation at 100 uM incubated for 48 hrs by ThioflavinT staining based fluorescence assay relative to control
T1 sequence (P05067 whole entry): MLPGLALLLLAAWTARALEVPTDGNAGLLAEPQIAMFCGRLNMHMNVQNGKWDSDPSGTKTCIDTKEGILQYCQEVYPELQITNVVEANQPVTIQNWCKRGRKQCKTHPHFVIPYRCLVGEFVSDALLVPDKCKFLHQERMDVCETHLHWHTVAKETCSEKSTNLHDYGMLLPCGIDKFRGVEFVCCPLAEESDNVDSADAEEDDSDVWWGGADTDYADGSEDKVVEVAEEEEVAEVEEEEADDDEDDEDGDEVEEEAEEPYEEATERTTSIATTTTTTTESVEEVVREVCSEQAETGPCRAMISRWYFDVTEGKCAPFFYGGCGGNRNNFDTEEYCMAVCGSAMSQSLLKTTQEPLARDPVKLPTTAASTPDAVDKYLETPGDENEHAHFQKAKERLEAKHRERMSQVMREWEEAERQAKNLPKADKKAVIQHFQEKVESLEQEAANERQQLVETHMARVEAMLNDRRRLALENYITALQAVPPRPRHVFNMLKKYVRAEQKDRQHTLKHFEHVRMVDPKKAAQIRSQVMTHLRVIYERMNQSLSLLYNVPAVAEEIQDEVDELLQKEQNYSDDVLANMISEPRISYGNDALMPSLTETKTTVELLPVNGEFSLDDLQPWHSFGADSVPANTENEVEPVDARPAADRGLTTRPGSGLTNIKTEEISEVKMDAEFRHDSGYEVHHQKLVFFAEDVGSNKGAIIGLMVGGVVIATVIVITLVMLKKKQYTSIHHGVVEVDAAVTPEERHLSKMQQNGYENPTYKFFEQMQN
Procedure, shortened: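 Compound in DMSO (1 μl of a 1 mM solution) mixed with 9 μl of 25 μM Aβ1–42 in Tris pH 7.4. Incubated 48 h at 37 °C without agitation, then 200 μl of 5 μM ThT added. Fluorescence read at ex 446/em 500 nm; % inhibition vs DMSO control, solvent blank subtracted.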

BV-2 [3] = assay: Neuroprotective activity in amyloid beta (1 to 42)-induced cytotoxicity in mouse BV-2 cells assessed as cell viability at 10 uM measured after 24 hrs by MTT assay (reference value: 54.96 +/- 1.12%); assay type: functional; conditions: read-out: Activity
SH-SY5Y = assay: Neuroprotective activity against human SH-SY5Y cells co-cultured with 10 uM compound pretreated BV-2 cells exposed to amyloid beta (1 to 42) assessed as cell viability measured after 24 hrs by MTT assay (reference value: 80.62 +/- 0.86%); assay type: functional; conditions: read-out: Activity
BV-2 [4] = assay: Neuroprotective activity in amyloid beta (1 to 42)-induced inflammation in mouse BV-2 cells assessed as TNFalpha mRNA expression at 10 uM measured after 24 hrs by SYBR green staining based qRT-PCR analysis (reference value: 1.73 +/- 0.22%); assay type: functional
BV-2 [5] = assay: Neuroprotective activity in amyloid beta (1 to 42)-induced inflammation in mouse BV-2 cells assessed as IL-1beta mRNA expression at 10 uM measured after 24 hrs by SYBR green staining based qRT-PCR analysis (reference value: 1.53 +/- 0.13%); assay type: functional
[6] = Induction of ROS generation in mouse BV-2 cells at 10 uM measured after 24 hrs by DCFH-DA staining based fluorescence assay; assay type: toxicity, cell-based; conditions: bv-2, 24 h
Procedure, shortened: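 BV-2 cells seeded overnight at 1 × 10^4/well, compound alone (no Aβ). Cells loaded with 20 μM (final) DCFH-DA for 30 min at 37 °C, washed, then given conditioned medium for 24 h. Fluorescence read at ex […] nm. Expressed as % of control; n = 3 in triplicate, one-way ANOVA with LSD.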

[7] = molecular target: T1, Amyloid-beta precursor protein; assay: Inhibition of amyloid beta (1 to 42) (unknown origin) aggregation incubated for 48 hrs by ThioflavinT staining based fluorescence assay
BV-2 [8] = assay: Neuroprotective activity in amyloid beta (1 to 42)-induced oxidative stress in mouse BV-2 cells assessed as intracellular ROS level at 10 uM measured after 24 hrs by DCFH-DA staining based fluorescence assay (reference value: 150.91 +/- 0.49%); assay type: functional
BV-2 [9] = assay: Neuroprotective activity in amyloid beta (1 to 42)-induced inflammation in mouse BV-2 cells assessed as change in IL-6 mRNA expression at 10 uM measured after 24 hrs by SYBR green staining based qRT-PCR analysis; assay type: functional, cell-based
[10] = Octanol/water partition coefficient, log P of the compound incubated for 2 hrs under shaking condition by HPLC analysis; assay type: physicochemical
Procedure, shortened: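 Shake-flask log P: 10 mM stock (DMSO, or octanol for highly lipophilic compounds) partitioned between mutually saturated octanol and water at three phase ratios. Shaken 2 h at 25 ± 1 °C, phases separated, each phase quantified by C18 HPLC-UV. Mobile phase 0.1% formic acid:methanol 40:60; log P averaged over the three ratios.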

[11] = molecular target: T1, Amyloid-beta precursor protein; assay: Inhibition of amyloid beta (1 to 42) aggregation in mouse BV-2 cells exposed to amyloid-beta (1 to 42) (unknown origin) at 10 uM measured after 24 to 48 hrs by thioflavin T staining based fluorescence assay; assay type: cell-based; conditions: time 24-48 hrs

COc1cc(/C=C/C(=O)OCc2cn(-c3ccc(Oc4ccccc4)cc3)nn2)ccc1O
Activity (BV-2 [1]): Non-Toxic
inhibition [2]: > 50%
viability at 10 µM (BV-2 [3]): 62.9%
viability at 10 µM (SH-SY5Y): 87.2%
Activity (BV-2 [4]): 1.19%
Activity (BV-2 [5]): 8.29%
Activity [6]: Non-Toxic
IC50 [7]: 14.1 µM
Activity (BV-2 [8]): 105.68%
Activity (BV-2 [9]): inactive
logP at 2 h [10]: 4.92
inhibition [11]: Active
